Assay outcomes (PubChem BioAssay)
DAX1 inh-1 – inhibitors of DAX1 repression of SF-1 activated StAR promoter | HEK293T StAR-luciferase reporter, SF-1/DAX-1 repression relief | inhibition, % at 6.8 µM | 370,000 tested, 1.1% active;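 active means inhibition above the mean over all tested compounds plus 3 SD, cut at about 3.6% in these data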;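 further: higher inhibition means more luminescence from relief of DAX-1 repression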
DAX1 inh-2 – inhibits human nuclear receptor DAX1; HEK293 Gal4-DAX1 luciferase reporter, luminescence; P51843; 340,000 tested, 0.99% active; inhibition, % at 6.75 µM;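 active means inhibition above the mean over all tested compounds plus 3 SD, cut at about 4.2% in these data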;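 further: inhibition shows as a rise in luminescence from relieved DAX1 repression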
Target sequence (P51843 207-470 limits assumed): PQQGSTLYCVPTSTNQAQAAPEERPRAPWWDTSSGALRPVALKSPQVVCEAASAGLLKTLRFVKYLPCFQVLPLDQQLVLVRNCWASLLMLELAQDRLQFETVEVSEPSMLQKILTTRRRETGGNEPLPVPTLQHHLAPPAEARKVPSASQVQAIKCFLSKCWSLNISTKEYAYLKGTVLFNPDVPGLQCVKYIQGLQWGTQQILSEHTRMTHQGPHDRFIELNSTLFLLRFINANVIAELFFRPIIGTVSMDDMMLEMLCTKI
NR2E3 ag-1 – agonists of human nuclear receptor NR2E3. Q9Y5X4. GST-NR2E3/biotin-RetCOR TR-FRET, 1536-well. inhibition of corepressor binding, % at 4.78 µM. 320,000 tested, 0.12% active. AID 2300;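 active means percent inhibition above the cutoff of mean plus 3 SD of all tested compounds, set per screening campaign, cut at about 20% in these data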
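Test system – NR2E3–RetCOR corepressor complex · Quantity – NR2E3 fusion 1.35 nM · Buffer or medium – Tris pH 7.5 · Incubation – Compound–protein incubation for 5 h at 4 °C · Technique – TR-FRET, Eu(K)-anti-GST donor, streptavidin-D2 acceptor, ex 340, em 617/671 nm · Evaluation – percent inhibition of 671/617 nm emission ratio versus biotin and DMSO controls · Plate – 1536-well format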
NR2E3 ag-2 – activates human NR2E3 receptor; Q9Y5X4; CHO-S Gal4-NCOR/VP16-NR2E3 two-hybrid, luciferase; inhibition of corepressor binding, % at 3.98 µM; 360,000 tested, 0.35% active;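 active means inhibition above the mean of all tested compounds plus 3 SD, cut at about 70% in these data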;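 further: higher means lower luciferase signal from less NR2E3 corepressor binding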
SMARCA2 act – SMARCA2 function activation, primary screen | MG213 cells, MMTV-luciferase reporter, dexamethasone, overnight | activation, % at 9.1 µM | 370,000 tested, 1% active | AID 652017; in the data active means activation above about 7.8%
GASC-1 inh – human JMJD2C demethylase inhibition; inhibition, % at 2.35 µM; GST-JMJD2C(1-420) H3K9me3 demethylation, DELFIA europium; Q9H3R0; 330,000 tested, 0.069% active;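 active means more than half of a compound's replicate wells show inhibition beyond 50%, single wells judged on their own value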;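 further: signal counts dimethyl H3K9 product captured on neutravidin plate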
Target sequence (Q9H3R0 1-420 limits assumed): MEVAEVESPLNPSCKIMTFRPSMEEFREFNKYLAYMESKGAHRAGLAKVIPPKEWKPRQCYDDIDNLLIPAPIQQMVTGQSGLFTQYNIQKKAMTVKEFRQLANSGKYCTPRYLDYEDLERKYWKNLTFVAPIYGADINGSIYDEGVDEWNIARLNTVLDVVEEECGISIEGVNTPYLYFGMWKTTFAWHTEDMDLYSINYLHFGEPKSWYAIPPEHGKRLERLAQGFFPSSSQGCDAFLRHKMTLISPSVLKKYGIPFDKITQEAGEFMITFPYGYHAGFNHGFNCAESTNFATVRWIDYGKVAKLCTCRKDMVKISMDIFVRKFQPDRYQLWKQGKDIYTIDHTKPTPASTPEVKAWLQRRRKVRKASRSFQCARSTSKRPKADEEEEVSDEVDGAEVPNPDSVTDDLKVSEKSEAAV
SMARCA2 conf – confirmation of SMARCA2 (BRM) function activators. shares compounds with SMARCA2 act. MG213 cells, MMTV-luciferase with dexamethasone, luminescence, overnight; MG213 cells expressing E1A, Rb sequestered; DMSO wells 0%, reference activator 100%. activation, % at 9.1 µM. 3,500 tested, 30% active. AID 652260;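 active means activation above its plate's cutoff, the mean activation of tested wells plus 3 SD, cut at about 7.9% in these data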
GAL4-VP16 Luc – activates GAL4-VP16 luciferase, flagging SMARCA2 activator hits; shares compounds with SMARCA2 act; HEK293 GAL4-VP16 pG5luc reporter, luciferase luminescence; scaled: DMSO wells 0%, SAHA wells 100%; activation, % at 9.1 µM; 3,500 tested, 41% active; AID 686939;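 active means activation above the solvent-only control well mean plus 3 SD, averaged across control plates, cut at about 5.2% in these data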
A number is an active result; 0 = inactive; - = not tested or not shown. Rows were chosen to be rich in hits. Some 3.2% of all compounds tested hit in one or more screens of this group.

SMILES	DAX1 inh-1	DAX1 inh-2	NR2E3 ag-1	NR2E3 ag-2	SMARCA2 act	GASC-1 inh	SMARCA2 conf	GAL4-VP16 Luc
CN(C)CCCNc1cc(C(C)(C)C)nc2c(-c3ccccc3)cnn12	0	4.7	0	0	9.3	0	0	6.7
CCc1nnc(NC(=O)c2ccc3ncsc3c2)s1	0	0	0	0	0	0	-	-
O[C@H](COc1cccc(Br)c1)CN1CCC(C(O)(c2ccccc2)c2ccccc2)CC1	0	-	-	-	0	-	-	-
Cc1cc(N2C(=O)C(O)=C(C(=O)c3ccc(C)o3)C2c2cccs2)no1 (stereo not drawn)	0	0	0	0	0	0	-	-
COc1ccc(C(=O)C2(C(=O)NCc3ccccc3)CC(c3ccccc3C(F)(F)F)=NO2)cc1 (stereo not drawn)	0	-	-	-	0	-	-	-
C=CCn1c(-c2c(C)nc3cc(C)ccn23)n[nH]c1=S	0	0	0	0	9.1	0	0	0
COc1cc2c(c(OC)c1OC)C1(CCCCC1)CC2NS(=O)(=O)C(C)C (stereo not drawn)	0	-	-	-	0	-	-	-
CCOC(=O)Cc1nc(N2CCN(C=O)CC2)c2c(C)c(C(=O)OCC)sc2n1	0	-	-	-	0	-	-	-
CCOC(=O)CSc1nc(C)c(C(C)=O)cc1C#N	0	0	0	0	8.2	0	0	0
COc1ccc(CN=C2NC(=O)CC(C(=O)Nc3ccc(F)cc3)S2)cc1 (stereo not drawn)	0	0	0	0	8.3	0	0	0
CC1CCc2c(sc(NC(=O)C3CCCO3)c2C#N)C1 (stereo not drawn)	0	0	0	0	14.4	0	0	11.6
Cc1ccc(-n2c(SCC(=O)c3ccc(Br)cc3)nnc2-c2ccncc2)cc1	0	-	-	-	0	-	-	-
S=c1[nH]nc(-c2ccc(Cl)cc2Cl)n1-c1ccccc1	0	0	0	0	16	0	0	6.4
CN(C)c1ccc(/C=C(/C#N)C(=O)Nc2nc3c(s2)CCN(Cc2ccccc2)C3)cc1	0	0	-	0	8.9	-	0	6.9
O=C(N/N=C/c1ccco1)Nc1ccccc1	0	0	0	0	10.5	0	0	14.1
O=[N+]([O-])c1ccc(Cn2ccc3ccc(-c4ccc5ccn(Cc6ccccc6)c5c4)cc32)cc1	0	-	-	-	0	-	-	-
COc1cccc(/C=N/n2c(SC)nnc2-c2ccccc2)c1OC	0	0	0	0	0	0	-	-
Cn1c(SCC(=O)Nc2ccc(S(=O)(=O)Nc3nccs3)cc2)nc2sc3c(c2c1=O)CCCC3	0	-	-	-	11	-	0	0
Cn1nc(/C=C/c2ccccc2)ccc1=O	0	0	0	0	8.9	0	0	0
Cc1cc(C)c2c(N)c(-c3nc4ccccc4[nH]3)sc2n1	0	5.0	0	0	9.2	0	8.7	10
COc1ccc(-n2sc3ccc(F)cc3c2=O)cc1	0	0	0	0	0	0	-	-
CN(C)c1ccc(/C=C2\CCCc3c2nc2ccccc2c3C(=O)O)cc1	0	0	0	0	9.6	0	0	5.5
COc1ccc(-c2cn3cc(C(=O)NN)ccc3n2)cc1	0	0	0	0	11	0	8.8	5.4
CN(c1ccccc1)S(=O)(=O)c1cc(C(=O)Nc2ccccc2N2CCOCC2)ccc1Cl	0	0	-	0	0	-	-	-
CCOC(=O)C1CN(S(C)(=O)=O)c2cc(CC(=O)OC)ccc2O1 (stereo not drawn)	0	0	0	0	8.2	0	0	0
SMILES	DAX1 inh-1	DAX1 inh-2	NR2E3 ag-1	NR2E3 ag-2	SMARCA2 act	GASC-1 inh	SMARCA2 conf	GAL4-VP16 Luc
O=C(Nc1ccc(Nc2ccccc2)cc1)c1cccc(F)c1	0	0	0	0	9.0	0	0	6.7
COc1ccc(CCNC(=O)Cc2ccc([N+](=O)[O-])cc2)cc1OC	0	0	0	0	0	0	-	-
COC(=O)[C@]12C[C@H](CC(=O)NCCCCc3ccccc3)C(=O)N(Cc3cccc4ccccc34)C1=C[C@H](C(C)C)O[C@@H]2C1CC1	0	-	-	-	0	-	-	-
CCN1CCC(=NNC(=O)c2ccco2)CC1	0	0	0	0	14	0	0	0
Cc1cc2cc(OCc3ccccc3)ccc2n1C	0	0	0	0	13	0	0	8.1
O=C(NCCc1cn2ccccc2n1)c1ccccc1F	0	0	0	0	0	0	-	-
Cc1ccc(Nc2nc(N)nc(CN3CCN(C(=O)c4ccco4)CC3)n2)cc1Cl	0	0	0	0	8.5	0	0	0
Cc1ccc(-n2c(SCc3ccc(Cl)c(Cl)c3)nnc2-c2ccc(C(C)(C)C)cc2)cc1	0	-	-	-	0	-	-	-
C/C(=N\N1C(=O)c2ccccc2NC1c1ccccc1)c1ccccc1O (stereo not drawn)	3.8	0	0	0	9.9	0	0	5.7
CC(C(=O)OCC(=O)c1c(N)n(C)c(=O)n(C)c1=O)N1C(=O)c2ccccc2C1=O (stereo not drawn)	0	0	0	0	10.4	0	0	0
Cc1ccc(C(C)C)c(OCC(=O)NNC(=O)Nc2ccccc2)c1	0	0	0	0	0	0	-	-
N/C(=N\OC(=O)Cc1ccccc1[N+](=O)[O-])c1ccncc1	0	0	0	0	0	0	-	-
Cc1ccc(S(=O)(=O)NC(=O)NC(C)Cc2ccccc2)cc1 (stereo not drawn)	0	0	0	0	0	0	-	-
CCC(=O)Nc1cc(C(=O)OCC(=O)c2ccccc2)ccc1C	0	0	0	0	11.1	0	0	7.7
CC(=O)NCCC(=O)Nc1nc2ccc(Oc3ccccc3)cc2s1	0	0	0	0	10.6	0	0	8.7
Cc1cc(C)n(S(=O)(=O)c2ccccc2[N+](=O)[O-])n1	0	0	0	0	0	0	-	-
COc1ccccc1NC(=O)CSc1nncn1-c1cccnc1	0	0	0	0	13	0	0	0
COc1cc2c(cc1OC)C(CSc1ccccc1C(=O)O)=NC(C)(C)C2	0	0	0	0	9.3	0	9.4	5.8
Cc1ccc(S(=O)(=O)NC(=O)NC(C)c2ccc(F)cc2)cc1 (stereo not drawn)	0	0	0	0	8.0	0	0	0
O=S(=O)(Cc1ccccc1Cl)CC(O)COc1ccccc1Cl (stereo not drawn)	0	0	0	0	8.4	0	0	0
CC(=O)Nc1cc(-c2ccc(F)cc2)[nH]n1	0	0	0	0	11	0	0	0
CCn1c(SCC(=O)c2ccc(F)cc2)nnc1-c1ccoc1C	0	0	0	0	9.6	0	0	0
COc1ccc2c(c1)CN1CN(C3CCCC3)S(=O)(=O)CC21 (stereo not drawn)	0	-	-	-	0	-	-	-
NC(=O)N/N=C/c1cn(-c2ccccc2)nc1-c1cccnc1	-	-	0	-	-	0	-	-
COc1ccc(-n2c(SCC3CNC(=O)O3)nnc2-c2ccc(Cl)cc2)cc1 (stereo not drawn)	0	0	0	0	11.7	0	0	0
